Assay outcomes (PubChem)
miR-122 sensor – inhibitors of miR-122 in Huh7 cells; Huh7 miR-122 Renilla luciferase sensor, 48 h; neutral wells = 0, positive control = 100; activation (reporter increase), % at 12.5 µM; 340,000 tested, 0.3% active; AID 602342;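 active = mean replicate activation score at least 90 and every replicate individually at or above 90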;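 note: higher luciferase means less miR-122 activity so hits act as miR-122 inhibitors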
PglD DTNB – inhibitors of Campylobacter jejuni PglD acetyltransferase | 360,000 tested, 0.098% active | purified PglD enzyme, DTNB colorimetric CoA detection | inhibition, % at 12.5 µM | AID 602405; in the data active = inhibition above about 16%, passing the limit was not always enough
CAL PDZ FP-1 – human CAL PDZ-peptide interaction inhibition. purified CAL PDZ, TMR-peptide fluorescence polarization, 1 h. 330,000 tested, 0.02% active. inhibition, % at 20 µM. Q9HD26;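 active = highest replicate inhibition of at least 40%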;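 note: plate controls were DMSO neutral control wells for no effect and unlabeled competitor peptide control wells for full effect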
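material = purified tagged CAL PDZ domain construct (CerCALP) | compound dosing = 20 µM, one dose | times = 1 h at RT | measured by = fluorescence polarization from S- and P-plane intensities, G-factor corrected | read-out = inhibition from polarization loss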
Cneo AK release – causes C. neoformans cell lysis. 360,000 tested, 0.2% active. lysis activity, % at 15 µM. adenylate kinase release luminescence, 4 h; normalised: neutral wells 0, clomiphene wells 100;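 active = mean lysis activity across replicates of at least 80%, whatever share of replicates individually reach that level; inactive = mean lysis activity below 80%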
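Assay system: Cryptococcus neoformans yeast cells / Dosing: single-point compound dose / Timing: 4 h at 37 °C static, read 1 h later / Measured by: luminescence of released adenylate kinase using an AK detection reagent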
CAL PDZ FP-2 – CAL PDZ (human) peptide binding inhibition | Q9HD26 | purified CAL PDZ, TMR-peptide fluorescence polarization, 1 h | inhibition, % at 24.9 µM | 300,000 tested, 0.92% active;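 active = mean inhibition of at least 30% with at least half of replicates also reaching 30%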;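 note: 0% = DMSO neutral control and 100% = excess unlabeled competitor peptide PRC23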
* = called active by the depositor; u = inconclusive; x = not tested or not shown; ! = not confirmed by another sample; [ ] = dose if it differs, or a comment. Rows were chosen to be rich in hits. Some 1.1% of all compounds tested hit in one or more screens of this group.

SMILES	miR-122 sensor	PglD DTNB	CAL PDZ FP-1	Cneo AK release	CAL PDZ FP-2
CCN(CC)c1ccc(N2C(=O)CSC2=S)cc1	-2.2	3.8	-4.2	4.6	45.2*
Cc1cc(Cl)ccc1NC(=S)NCc1ccc(F)cc1	29.4	-4.6	-1.0	92.8*	-2.2
O=C(O)CCNC(=O)CCCn1nnc2ccccc2c1=O	2.2	7.9	0.9	-3.3	-3.6
C[C@H]1CN([C@@H](C)CO)C(=O)Cc2cc(N(C)C)ccc2O[C@@H]1CN(C)C(=O)Nc1ccc(C(F)(F)F)cc1	-0.4[16.7 µM]	1.8	x	141.6*	x
C=CCOc1ccc(Oc2cc(C)nc(SC)n2)nn1	u	-1.0	x	-0.8	43.0*
CC(C)(C)S(=O)N1Cc2cc(C(=O)NCc3ccc4c(c3)OCO4)nc(-c3cccc(-c4ccccc4)c3)c2[C@@H]1CCO (stereo partly specified)	3.7	1.5	x	2.3	x
COc1cc(S(=O)(=O)N2CCCCCC2)c(OC)cc1Br	307.9*	-0.4	-2.9	1.0	1.4
Cc1oc(-c2ccccc2)nc1C(=O)OCC(=O)NC(C)c1ccccc1 (stereo unspecified)	x	0.1	-1.3	1.9	-2.4
COc1ccc(NC(=O)N(C)C[C@H]2OCCCC[C@@H](C)Oc3ccc(NC(=O)Nc4c(C)noc4C)cc3C(=O)N([C@H](C)CO)C[C@H]2C)cc1	5.1[16.7 µM]	-1.3	x	5.3	x
O=C(C[C@@H]1CC[C@H]2[C@@H](COC[C@H](O)CN2C(=O)Nc2ccc3c(c2)OCO3)O1)N1CCN(c2ccccc2)CC1	2.6[16.7 µM]	0.1	x	-5.3	x
Cc1ccccc1NC(=O)Cn1nc(C(=O)O)c2ccccc2c1=O	6.0	4.1	-1.2	1.0	-1.4
COC(=O)c1ccccc1NC(=O)C1CCN(C(=O)Cc2ccccc2)CC1	x	8.6	-0.1	1.6	x
Cc1cccc(-c2ccc([C@@H]3[C@@H](CO)N4CCCCN(C(=O)NC(C)C)C[C@H]34)cc2)c1	3.0[16.7 µM]	3.5	x	1.4	x
CC(C)C(=O)Nc1ccc2c(c1)C(=O)N(C)[C@@H]1CC[C@H](CC(=O)Nc3ccccc3)O[C@@H]1CO2	-1.0[16.7 µM]	4.7	x	1.7	x
O=C(C[C@@H]1CC[C@@H]2[C@H](COC[C@H](O)CN2C(=O)C2CCCC2)O1)NCc1ccncc1	48.0[16.7 µM]	-5.0	x	5.5	x
COc1ccc(-n2nc(C(=O)NCC(=O)N3CCCC(C)C3)c3ccccc3c2=O)cc1 (stereo unspecified)	-6.2	-2.0	0.0	-19.4	-2.2
C[C@H](CO)N1C[C@H](C)[C@H](CN(C)S(=O)(=O)c2cn(C)cn2)Oc2ncc(/C=C/c3ccccc3)cc2C1=O	32.7[16.7 µM]	1.7	x	96.6*!	x
C[C@@H]1CN([C@@H](C)CO)C(=O)Cc2cc(NS(=O)(=O)c3cn(C)cn3)ccc2O[C@H]1CN(C)C(=O)Nc1ccccc1	-3.5[16.7 µM]	-1.8	x	0.6	x
COc1ccc(OC)c(N(C(=O)c2snc(C(N)=O)c2N)C(C(=O)NCc2ccccc2)c2ccc(O)cc2)c1 (stereo unspecified)	x	2.1	-0.5	0.0	-4.6
CN1CCN(C(=O)c2cc(Cl)cc(Cl)c2)CC1	1.8	4.5	x	2.0	63.9*
CC(=O)Nc1ccc(S(=O)(=O)N[C@@H](C)C(=O)OCC(=O)Nc2ccc3c(c2)OCCO3)cc1	-2.1	1.8	-0.2	-0.8	x
Cc1nc(-c2cccc(NS(C)(=O)=O)c2)cs1	-0.1	-2.8	-1.6	-1.7	x
COc1ccc(NS(=O)(=O)c2cc(NC(=O)c3ccc(=O)[nH]n3)ccc2C)cc1	166.1*	5.4	-0.7	-0.3	-9.5
Cc1ccc(NS(=O)(=O)c2ccc(Cl)c(N=Nc3c(O)[nH]c(=O)[nH]c3=O)c2)cc1Cl	57.0	-2.3	-0.1	-1.8	30.6*
O=C(NCCc1ccccc1)[C@@H]1[C@@H](CO)[C@@H]2Cn3c(cccc3=O)[C@@H]2N1Cc1ccncc1	4.6[16.7 µM]	3.8	x	0.4	x
SMILES	miR-122 sensor	PglD DTNB	CAL PDZ FP-1	Cneo AK release	CAL PDZ FP-2
CC(C)CCC(CCN1CCOCC1)c1ccc2c(c1)OCO2 (stereo unspecified)	-4.4	1.3	-0.3	3.6	-1.3
O=C(C[C@H]1CC[C@@H](NC(=O)Cc2cccnc2)[C@@H](CO)O1)Nc1ccc(-c2ccccc2)cc1	-1.9[16.7 µM]	2.6	x	31.5	x
Cc1ccc(S(=O)(=O)NCC(=O)OCc2nnc(-c3ccccc3)o2)cc1C	-2.6	3.9	-0.9	-3.0	-6.4
COc1ccc(C(=O)NCc2nnc(SCC(=O)Nc3ccccc3OC)o2)cc1	0.3	-1.5	-1.1	2.4	56.2*
O=c1c2cc3c(cc2[nH]c(=S)n1CCN1CCOCC1)OCO3	-11.7	-2.4	x	-0.8	45.3*
O=S1(=O)CCC(N=Cc2cc(Br)ccc2O)C1 (stereo unspecified)	-5.2	0.0	-2.7	84.6*	-4.0
CC(C)(C)CN1CCNC(=O)C1CC(=O)NCCN1CCCc2ccccc21 (stereo unspecified)	x	x	0.2	x	55.2*
CCN(CC)CCN1C(=O)C(=O)/C(=C(/O)c2c(C)[nH]c(C(=O)OC)c2C)C1c1cccnc1 (stereo unspecified)	-12.9	2.5	0.7	-3.0	44.3*
CCCC(=O)Nc1nc2ccc(S(=O)(=O)N3CCCCC3)cc2s1	117.8*	4.1	-0.3	-3.6	x
Cc1cccc(OCC(=O)N2CCCc3ccccc32)c1	x	x	11.1	x	71.4*
CCCCOCCCNC(=O)N[C@H](C(=O)O)C(C)CC (stereo partly specified)	1.5	6.5	-1.4	0.4	-3.2
CN(CC(=O)Nc1cc(Cl)ccc1C#N)C1CCS(=O)(=O)C1 (stereo unspecified)	x	0.3	-0.7	1.7	84.6*
C[C@@H]1CN([C@@H](C)CO)C(=O)c2cc(C#CC(C)(C)O)cnc2O[C@H]1CN(C)C(=O)CN(C)C	-1.7[16.7 µM]	3.1	x	0.1	x
Cc1cc(Cl)c(S(=O)(=O)Nc2ccc3c(c2)OCCO3)cc1OCC(=O)NC1CCCCC1	156.6*	-4.1	-0.8	2.3	-2.6
COc1ccc(N2CCN(C(=S)NCc3ccc(C)cc3)CC2)cc1	1.2	x	0.0	x	31.5*
C[C@H](CO)N1C[C@H](C)[C@@H](CN(C)C(=O)Nc2ccc(C(F)(F)F)cc2)Oc2ccc(N(C)C)cc2C1=O	25.0[16.7 µM]	-0.5	x	-1.4	x
COCC(=O)N(C)C[C@@H]1[C@H](c2ccc(-c3cccnc3)cc2)[C@@H](CO)N1C(C)=O	-6.6[16.7 µM]	2.1	x	0.6	x
Cc1ccc(C(=O)Nc2cccc([N+](=O)[O-])c2)cc1S(=O)(=O)Nc1cccc(C(=O)O)c1	x	x	-0.9	x	-0.6
CO[C@H]1CN(C)C(=O)c2ccc(NS(=O)(=O)c3ccccc3F)cc2OC[C@@H](C)NC[C@@H]1C	x	-1.5	x	-1.9	x
C[C@@H]1CN([C@@H](C)CO)C(=O)c2cc(N(C)C)ccc2O[C@@H]1CN(C)Cc1ccc(C(=O)Nc2ccccc2N)cc1	253.9*[16.7 µM]	0.3	x	-1.1	x
O=C(Nc1cccc(C(=O)O)c1)/C(=C/c1ccc([N+](=O)[O-])cc1)NC(=O)c1ccccc1	x	0.5	-2.2	0.0	x
CN(Cc1nc2ccccc2c(=O)[nH]1)C(=O)c1cc2c(s1)CCCCC2	6.6	-1.5	-1.1	-0.6	-4.9
COc1ccc(NC(=O)c2cccc(S(=O)(=O)N3CCCC3)c2)cc1OC	2.7	-4.5	0.4	-1.5	76.5*
COCCOc1cc2ncnc(N3CCC(C(=O)O)CC3)c2cc1OCCOC	x	x	-0.2	x	164.2*
